Assay outcomes as filed in PubChem BioAssay.
Shown are actives, neighbours in structure and some others; about 2.5% of the full set was active somewhere.
MC4R antagonist – MC4R antagonists of cAMP signaling, primary screen, cell-based, TR-FRET, antagonist arm of biased-ligand search; actives 0.48% (n = 360,000); MC4R-expressing cells, MTII-stimulated cAMP, LANCE TR-FRET; inhibition, % at 6.5 µM; Melanocortin receptor 4 (Homo sapiens), P32245;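 active = inhibition above its plate's cutoff, the mean of tested wells on that plate plus 3 SD, cut at about 29% in these data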;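 note: 0% = Melanotan II alone and 100% = Melanotan II plus saturating MCL0020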
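Assay system: human MC4R-expressing U2OS cells; reagent: Melanotan II stimulation of cells; dosing: 6.5 µM single dose; timing: compound 30 min, challenge 1 h, detection 1 h; signal: TR-FRET cAMP assay; replicates: one well per compound, no replicates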
A1 inh – caspase 3/7 activation in MEF A1-2A-BIM cells, primary screen, A1 inhibitor project, cell-based, luminescence, HTS; Caspase-Glo 3/7 luminescence, 3 h; percent of clofoctol response, vehicle zero; caspase activation, % (concentration not given with the values); actives 0.066% (n = 330,000);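 active = over half of replicate activation scores above 10%, or exactly half above 10 with the replicate mean above 10; inconclusive = replicate mean below 10 yet half the replicates above 10; inactive = over half of replicates below 10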
sPLA2-III inh – human group III sPLA2 inhibitors, primary screen, biochemical, QFRET, BODIPY PC-A2 liposome substrate; QFRET BODIPY PC-A2 liposome hydrolysis, fluorescence; inhibition, % at 12.2 µM; actives 0.56% (n = 370,000);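 active = inhibition above mean plus 3 SD of compounds lying within the high and low control bounds, cut at about 19% in these data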;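 note: 0% = median of test compound wells and 100% = no enzyme DMSO wells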
Target sequence (Q9NZ20 whole entry, looked up): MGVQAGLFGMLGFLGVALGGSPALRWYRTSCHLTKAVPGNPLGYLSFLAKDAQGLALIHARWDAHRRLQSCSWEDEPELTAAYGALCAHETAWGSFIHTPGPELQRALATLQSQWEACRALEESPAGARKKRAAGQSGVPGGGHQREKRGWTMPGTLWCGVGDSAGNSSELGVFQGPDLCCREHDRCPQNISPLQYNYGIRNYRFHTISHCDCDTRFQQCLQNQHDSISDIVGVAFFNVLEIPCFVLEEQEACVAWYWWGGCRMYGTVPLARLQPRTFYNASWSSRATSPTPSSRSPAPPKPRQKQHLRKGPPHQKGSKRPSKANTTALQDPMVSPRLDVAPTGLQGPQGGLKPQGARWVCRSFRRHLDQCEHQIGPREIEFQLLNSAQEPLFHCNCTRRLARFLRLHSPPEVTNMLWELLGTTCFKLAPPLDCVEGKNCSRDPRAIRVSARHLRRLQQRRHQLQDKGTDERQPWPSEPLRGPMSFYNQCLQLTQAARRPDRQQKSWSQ
Exocytosis inh – LAMP-1 surface exposure blockers, TALL-104 cells – cell-based, flow cytometry, MLPCN library, primary screen; actives 0.66% (n = 360,000); inhibition, % at 10 µM; TALL-104 LAMP-1 surface exposure; cells stimulated with thapsigargin and PMA;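 active = inhibition above about 55%, limit read from the data; inconclusive = no clear call, values can overlap the other calls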
MC4R ag barr – MC4R agonists recruiting beta-arrestin, primary screen, cell-based, luminescence, agonist arm of biased-ligand search. Melanocortin receptor 4 (Homo sapiens), P32245. U2OS MC4R beta-arrestin complementation; percent of melanotan II response, DMSO zero. activation, % at 8.9 µM. actives 0.98% (n = 360,000). AID 540308, 2011;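 active = activation above a per-plate cutoff, the mean activation of sample wells on that plate plus 3 SD, cut at about 8% in these data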
NTR1 agonist – agonists of human NTR1, primary screen, imaging, U2OS cells, beta-arrestin-GFP, high content | Neurotensin receptor type 1 (Homo sapiens), P30989 | NTR1-U2OS beta-arrestin-GFP spot imaging, agonist mode | activation, % at 20 µM | actives 0.17% (n = 330,000);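 active = activation at or above 40% of the spot to cytoplasm intensity ratio, with at least 20 cells analyzed; inconclusive = wells under 20 cells, flagged as cytotoxic or low count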;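 note: 0% = DMSO without peptide and 100% = 100 nM NTR1 peptide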
sPLA2 confirm – human group III sPLA2 inhibitors, confirmation, biochemical, QFRET, triplicate; shares compounds with sPLA2-III inh; recombinant hGIII-sPLA2, BODIPY PC-A2 QFRET fluorescence; inhibition, % at 12.2 µM; actives 34% (n = 2,000); AID 743280, 2014;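 active = mean inhibition across triplicates above the hit cutoff set in the earlier primary screen, cut at about 19% in these data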;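 note: 0% = enzyme with DMSO and 100% = DMSO wells lacking enzyme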
535nm interf – 535nm fluorescence optical interference, confirmation, artefact control for HGIII-sPLA2 inhibitor project, biochemical, QFRET; shares compounds with sPLA2-III inh; BODIPY FL product fluorescence interference; inhibition, % at 12.2 µM; actives 8.5% (n = 2,000); AID 743282, 2014;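 active = average inhibition above the solvent-only control mean plus 3 SD, cut at about 6% in these data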;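 note: 0% = DMSO with substrate plus product and 100% = DMSO with substrate alone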
535nm interf DR – 535nm fluorescence optical interference, dose response, artefact control for HGIII-sPLA2 inhibitor project, biochemical, QFRET. shares compounds with sPLA2-III inh. BODIPY FL product fluorescence interference, cell-free. IC50, µM. 240 tested, under 10 active;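 active = IC50 at or below 10 µM; inactive = IC50 above 10 µM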
The depositor's hits bear a star; u = inconclusive; x = no result given; ! = not active in a repeat.

SMILES	MC4R antagonist	A1 inh	sPLA2-III inh	Exocytosis inh	MC4R ag barr	NTR1 agonist	sPLA2 confirm	535nm interf	others
O=C(CSc1cc(Cl)ccc1Cl)N/N=C/c1ccc[nH]1	x	x	-2	x	x	x	x	x
O=C(CSCc1ccccc1Cl)NNC(=S)Nc1ccccc1	4	0	41*	-3	0	0	42*	2	535nm interf DR=>122
O=C(Nc1ccccc1)Nc1ccc(Nc2ccccc2)cc1	5	-4	25*	6	1	0	6	0
COc1cc(N=c2ssnc2Cl)c(OC)cc1Cl	17	0	23*!	99*!	0	3	33*	1	535nm interf DR=>122
COc1cc(OC)nc(NC(=O)C(C)C)n1	2	0	20*	0	0	0	3	0
O=C(N/N=C/c1coc2ccccc2c1=O)c1cc(Br)ccc1O	-2	0	22*	-3	-4	0	13	1
COCCN(CCOC)C(=O)[C@H](CCc1ccccc1)NC(=O)[C@H]1O[C@@H](n2cnc3c(N)ncnc32)[C@H](O)[C@@H]1O	x	x	6	x	x	x	x	x
COc1ccc(C(C)(C)C)cc1N1C(=O)[C@@H]2CSCCS(=O)(=O)N2C1=O	x	x	4	x	x	x	x	x
CNC(=S)NNC(=O)Cc1ccc(OC)cc1	10	0	-1	-1	-1	0	x	x
NC(=S)NNC(=O)C12CC3CC(CC(C3)C1)C2	0	2	21*	3	-1	0	9	0
CCc1ccc(NC(=O)NNC(=O)c2ccc3ccccc3c2O)cc1	1	1	32*	2	-2	0	25*	5
Cc1cc(C(=O)NNC(=S)Nc2ccccc2)nn1C	-7	-1	29*	-1	-1	0	23*	0
O=C(CCS(=O)(=O)c1ccccc1)N(CCCN1CCOCC1)c1nc2c(F)cccc2s1	22	1	-2	29	-6	15	x	x
CCc1nccn1C(=O)c1cnn2c(C(F)F)cc(-c3ccccc3)nc12	x	-1	x	x	x	11	x	x
COc1ccccc1NC(=S)NNC(=O)c1nn(C)cc1Cl	1	1	31*	6	-1	-2	38*	3	535nm interf DR=>122
Cc1cc(/C=C(\C#N)C(=O)NCCc2c[nH]c3ccccc23)c(C)n1C	-3	0	-39	-1	-4	3	x	x
CCn1cc(CNC(=O)c2c(-c3c(Cl)cccc3Cl)noc2C)c(C)n1	1	1	21*	1	1	-1	0	-1
COc1cccc(C(=O)NNC(=O)c2ccc3ccccc3c2O)c1	-3	-1	25*	8	-3	0	14	0
